KDM4C inh = inhibitors of GASC-1 (KDM4C) histone demethylase, primary screen, biochemical, single concentration HTS; Lysine-specific demethylase 4C (Homo sapiens), Q9H3R0; GST-KDM4C 2-372, H3K9me3 peptide, LANCE TR-FRET; inhibition, % at 12.5 µM; 96,000 tested, 0.15% active; AID 720574, 2013;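 active = mean replicate inhibition above about 25%, with at least 55% of replicates also reaching it, limit read from the data, passing the limit was not always enough; inconclusive = only one of those two conditions met; inactive = neither condition met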
Target sequence (Q9H3R0 2-372 limits assumed): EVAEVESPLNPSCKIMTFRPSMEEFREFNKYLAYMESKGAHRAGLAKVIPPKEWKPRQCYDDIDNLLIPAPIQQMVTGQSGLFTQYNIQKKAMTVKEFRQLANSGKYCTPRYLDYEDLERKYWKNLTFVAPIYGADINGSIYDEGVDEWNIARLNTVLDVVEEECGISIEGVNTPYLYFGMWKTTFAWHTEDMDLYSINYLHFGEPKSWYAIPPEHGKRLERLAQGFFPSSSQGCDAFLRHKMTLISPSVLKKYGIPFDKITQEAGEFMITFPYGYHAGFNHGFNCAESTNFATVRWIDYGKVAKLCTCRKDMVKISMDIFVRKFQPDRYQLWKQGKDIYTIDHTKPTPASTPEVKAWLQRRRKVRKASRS
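Material: N-terminal GST-fused human GASC-1 (KDM4C) fragment, residues 2-372. Input: 10 nM enzyme. Incubation: enzyme reaction 30 min, then detection 60 min, both room temperature. Doses: one test concentration per compound. Read-out basis: inhibition from TR-FRET ratio decrease. Detection: LANCE TR-FRET, excitation 340 nm, emissions 618 and 671 nm.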
IDH1 R132H inh = inhibitors of IDH1 R132H reductase, primary screen, biochemical, plate reader, single point | diaphorase/resazurin fluorescence, 60 min | inhibition, % at 10 µM | 70,000 tested, 0.18% active; in the data active = inhibition above about 34%; inconclusive = no clear call, values can overlap the other calls; inactive = below about 11%;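 also: 0% = DMSO and 100% = no enzyme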
T cruzi growth-1 = T. cruzi intracellular proliferation inhibitors, primary screen, cell-based, beta-gal Tulahuen parasites, NIH3T3 host, luminescence; T. cruzi beta-gal in NIH3T3, GalScreen luminescence, 90 h; inhibition, % at 8.34 µM; 77,000 tested, 5.9% active; AID 624255, 2012;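 active = mean inhibition above about 93%, with at least 55% of replicates each passing it, limit read from the data, passing the limit was not always enough; inconclusive = only one of those two conditions holds; inactive = neither condition holds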
T cruzi growth-2 = T. cruzi intracellular proliferation inhibitors, confirmation, cell-based, NIH3T3 host, beta-gal parasite, luminescence, cherry-pick; shares compounds with T cruzi growth-1; inhibition, % at 8.35 µM; AID 651739, 2012; T. cruzi beta-gal in NIH3T3, GalScreen luminescence, 90 h; 5,600 tested, 72% active;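 active = mean replicate inhibition above about 95% and at least 55% of replicates individually reaching it, limit read from the data; inconclusive = only one of the two criteria is met; inactive = neither criterion is met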
T cruzi growth-3 = inhibitors of intracellular T. cruzi replication, confirmation, NIH3T3 host cells, beta-gal parasites, cherry-pick, set 2; inhibition, % at 2.09 µM; 5,600 tested, 21% active; shares compounds with T cruzi growth-1; T. cruzi beta-gal in NIH3T3, GalScreen luminescence, 90 h;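 active = mean inhibition above about 95%, with at least 55% of replicates also reaching it, limit read from the data; inconclusive = meets just one of the two conditions; inactive = meets neither condition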;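 also: plate controls were neutral control median for no effect and positive control median for full effect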
3T3 cytotox = cytotoxicity in mouse NIH/3T3 fibroblasts, confirmation, cytotoxicity control for T. cruzi proliferation inhibitor project, cell-based, cherry-pick, single point; shares compounds with T cruzi growth-1; NIH/3T3 viability, CellTiter-Glo ATP luminescence, 90 h; cytotoxicity (signal decrease), % at 8.35 µM; 5,600 tested, 14% active; AID 651742, 2012;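 active = mean signal decrease across replicates above about 35% based on untreated-well scatter, with enough replicates individually passing, limit read from the data; inconclusive = no rule stated though some were filed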;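 also: 0% = median of neutral control wells and 100% = median of positive control wells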
3T3 cytotox 2 = NIH/3T3 fibroblast cytotoxicity, confirmation, cytotoxicity control, cell-based, cherry-pick, single point, set 2; inhibition, % at 24.9 µM; NIH/3T3 viability, CellTiter-Glo ATP luminescence, 90 h; 5,600 tested, 56% active; shares compounds with T cruzi growth-1;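 active = mean loss of cell viability signal at or above a set limit, and enough replicates individually reaching it; inconclusive = meets only the mean limit or only the replicate share; inactive = meets neither condition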;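 also: 0% = median of neutral control wells and 100% = median of positive control wells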
Active calls of the source: *; ? = inconclusive; · = no result given. The entries come from a sample that favours hits as a whole.

SMILES	KDM4C inh	IDH1 R132H inh	T cruzi growth-1	T cruzi growth-2	T cruzi growth-3	3T3 cytotox	3T3 cytotox 2
C[C@H](CO)N1C[C@H](C)[C@H](CN(C)Cc2cccc(C(F)(F)F)c2)Oc2ncc(-c3ccccc3)cc2C1=O	-3	0	119*	99*	7	13	-28
C[C@H](CO)N1C[C@H](C)[C@@H](CN(C)CC2CCCCC2)Oc2ccc(NS(=O)(=O)c3ccc(F)cc3)cc2CC1=O	0	0	107*	107*	89	33	104*
Cc1cccc(-n2c(N)cc(=O)nc2SCC(=O)Nc2ccccc2C#N)c1	·	0	·	·	·	·	·
COc1ccc(S(=O)(=O)N(C)C[C@H]2OCCCC[C@H](C)Oc3ccc(NS(=O)(=O)c4ccc(F)cc4)cc3C(=O)N([C@H](C)CO)C[C@H]2C)cc1	1	·	69	·	·	·	·
CNC[C@@H]1OCCCC[C@@H](C)Oc2ccc(NC(=O)Nc3cccc4ccccc34)cc2C(=O)N([C@H](C)CO)C[C@H]1C	-1	-15	-9	·	·	·	·
COCC(=O)NC[C@H]1N[C@H](CO)[C@@H]1c1ccc(C2=CCCCC2)cc1	3	·	98*	70	-9	-10	12
C[C@H]1CN([C@@H](C)CO)C(=O)Cc2cc(NC(=O)c3ccncc3)ccc2O[C@@H]1CN(C)Cc1ccc(Oc2ccccc2)cc1	-1	0	85	·	·	·	·
C[C@H]1CN([C@@H](C)CO)C(=O)c2c(c3ccccc3n2C)-c2ccccc2CO[C@@H]1CN(C)S(=O)(=O)c1ccc(C#N)cc1	0	·	56	·	·	·	·
C[C@H](CO)N1C[C@H](C)[C@H](CN(C)S(=O)(=O)c2ccsc2)OCc2ccccc2-c2c(n(C)c3ccccc23)C1=O	0	1	68	·	·	·	·
N#C[C@H]1[C@@H](c2ccc(-c3ccc(F)cc3)cc2)[C@@H](CO)N1C(=O)Cc1ccccc1	-3	·	74	·	·	·	·
Cc1ccc(S(=O)(=O)Nc2ccc3c(c2)C(=O)N([C@@H](C)CO)C[C@H](C)[C@H](CN(C)S(=O)(=O)c2ccc(Cl)cc2)O3)cc1	0	0	·	·	·	·	·
COc1cccc(-c2cnc3c(c2)C(=O)N([C@H](C)CO)C[C@@H](C)[C@H](CN(C)Cc2ccccc2)O3)c1	3	0	0	·	·	·	·
CN1c2ccc(-c3cccc(C#N)c3)cc2[C@H]2[C@H](CCN2C(=O)CN2CCOCC2)[C@@H]1CO	0	·	57	·	·	·	·
Cc1noc(C)c1NC(=O)N(C)C[C@@H]1Oc2c(NC(=O)Nc3cccc4ccccc34)cccc2C(=O)N([C@H](C)CO)C[C@H]1C	15	·	-121	·	·	·	·
COCC(=O)N(C)C[C@H]1Oc2ncc(C#CCC3CCCC3)cc2C(=O)N([C@H](C)CO)C[C@@H]1C	0	-3	64	·	·	·	·
O=C(CN1CCOCC1)N[C@H]1CC[C@H](CCn2cc(C3CCCCC3)nn2)O[C@@H]1CO	-1	1	-39	·	·	·	·
C[C@@H]1CCCCO[C@H](CN(C)Cc2ccc(Cl)c(Cl)c2)[C@@H](C)CN([C@H](C)CO)C(=O)c2cc(NC(=O)Nc3cccc4ccccc34)ccc2O1	0	2	?	111*	75	-1	-12
Cc1ccc(S(=O)(=O)Nc2ccc3c(c2)C(=O)N([C@@H](C)CO)C[C@H](C)[C@H](CN(C)S(=O)(=O)c2ccc(C)cc2)OCCCC[C@@H](C)O3)cc1	0	-1	92	·	·	·	·
C[C@@H]1CCCCO[C@H](CN(C)S(=O)(=O)c2ccccc2)[C@H](C)CN([C@@H](C)CO)C(=O)c2cc(NS(=O)(=O)c3ccc(Cl)cc3)ccc2O1	0	2	118*	92	88	-4	-10
O=C(C[C@H]1C[C@@H]2c3cc(NC(=O)c4cccnc4)ccc3O[C@@H]2[C@@H](CO)O1)NCc1cccc(F)c1	-2	-1	-35	·	·	·	·
Cc1noc(C)c1NC(=O)Nc1ccc2c(c1)C(=O)N([C@@H](C)CO)C[C@H](C)[C@H](CN(C)C(=O)NC1CCCCC1)OCCCC[C@H](C)O2	-2	4	·	·	·	·	·
C[C@@H]1CN([C@@H](C)CO)C(=O)c2cc(NC(=O)Nc3cccc4ccccc34)ccc2O[C@@H](C)CCCCO[C@@H]1CN(C)Cc1ccccc1	1	·	116*	110*	101*	27	?
CCCNC(=O)[C@H]1[C@H](CO)[C@H]2Cn3c(cccc3=O)[C@@H]1N2C(=O)Nc1cc(F)ccc1F	0	·	101*	?	4	21	9
COc1ccc(S(=O)(=O)Nc2ccc3c(c2)C(=O)N([C@@H](C)CO)C[C@H](C)[C@@H](CN(C)Cc2ccc(C(F)(F)F)cc2)OCCCC[C@H](C)O3)cc1	1	·	89	·	·	·	·
C[C@@H]1CN([C@H](C)CO)C(=O)c2cc(NC(=O)Nc3ccc(C(F)(F)F)cc3)ccc2O[C@@H](C)CCCCO[C@H]1CN(C)S(=O)(=O)c1ccccc1	-1	0	98*	102*	109*	19	32
SMILES	KDM4C inh	IDH1 R132H inh	T cruzi growth-1	T cruzi growth-2	T cruzi growth-3	3T3 cytotox	3T3 cytotox 2
N#C[C@@H]1[C@H](c2ccc(C3=CCCCC3)cc2)[C@H](CO)N1C(=O)c1ccccn1	4	·	101*	100*	105*	16	15
COc1ccc(NC(=O)Nc2ccc3c(c2)C(=O)N([C@@H](C)CO)C[C@H](C)[C@H](CN(C)S(C)(=O)=O)O3)cc1	8	-1	-193	·	·	·	·
CCCC#Cc1ccc2c(c1)O[C@@H](CN(C)Cc1cncnc1)[C@H](C)CN([C@H](C)CO)S2(=O)=O	18	-1	42	·	·	·	·
Cc1ccc(-c2ccc3c(c2)O[C@H](CN(C)Cc2ccc(F)cc2)[C@H](C)CN([C@@H](C)CO)S3(=O)=O)cc1	-1	1	97*	106*	?	19	69*
COc1ccc(CN(C)C[C@@H]2Oc3ccc(NS(=O)(=O)c4ccc(Cl)cc4)cc3C(=O)N([C@@H](C)CO)C[C@H]2C)cc1	1	1	53	·	·	·	·
O=C(O)C[C@@H]1C=C[C@H](NC(=O)Nc2ccccc2)[C@@H](CO)O1	-1	0	18	·	·	·	·
C[C@@H]1CN([C@@H](C)CO)C(=O)c2cccc(NS(=O)(=O)c3ccc(F)cc3)c2O[C@H]1CN(C)Cc1ccccc1	0	·	-20	·	·	·	·
C[C@H]1CN([C@@H](C)CO)S(=O)(=O)c2ccc(-c3ccncc3)cc2O[C@H]1CN(C)C(=O)Nc1ccc(C(F)(F)F)cc1	-4	4	74	·	·	·	·
C[C@H](CO)N1C[C@H](C)[C@@H](CN(C)C(=O)Nc2ccc3c(c2)OCO3)OCCCC[C@H](C)Oc2ccc(NC(=O)Nc3ccc(C(F)(F)F)cc3)cc2C1=O	-1	-1	91	·	·	·	·
O=C(C[C@@H]1C=C[C@@H](NC(=O)C2CCOCC2)[C@@H](CO)O1)NCC1CC1	0	0	23	·	·	·	·
C[C@H]1CN([C@@H](C)CO)C(=O)c2cccc(NC(=O)Nc3ccc4c(c3)OCO4)c2O[C@@H]1CN(C)Cc1ccc(Oc2ccccc2)cc1	1	0	92*	96*	63	-22	-28
